Results on five compounds are retold here after ChEMBL document CHEMBL4613274, “Chimeric Peptidomimetics of SOCS 3 Able to Interact with JAK2 as Anti-inflammatory Compounds” (ACS Med Chem Lett, 2020).

Usually inhibition stands for the relative decrease from the control value, in per cent. For orientation: Kd means the concentration at which binding is half-saturated. A higher Kd goes with lower affinity.

The source made the active and inactive calls. No cut-off for these calls is given here. Square brackets hold non-standard residues; d marks the D form. Peptide text beside a SMILES is read from it. βAla = NCCC(=O)O

Data set [1] addresses Signal transducer and activator of transcription 3 (Mus musculus) (UniProt P42227). The data set is described as follows: Inhibition of IFNgamma and IL6 induced STAT3 activation in mouse VSMC cells assessed as decrease in STAT3 phosphorylation at 5 uM pretreated for 90 mins using TAMRA-conjugated peptide followed by IFNgamma and IL6 stimulation for 1 hr by DAPI staining based immunofluorescence assay relative to control. Format: cell-based. In a few lines: (§1)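 Primary mouse VSMCs stimulated with IFNγ+IL-6 with or without TAMRA-labeled peptide 5 μM; immunofluorescence for phospho-STAT3 with DAPI nuclear counterstain, confocal imaging. P-STAT3 fluorescence intensity given as percentage, mean ± SEM, n = 3 independent experiments.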

In data set [2] the test system is RAW264.7. The data set is described as follows: Antiinflammatory activity against mouse RAW264.7 cells assessed as reduction in IFNgamma and IL6-induced mRNA expression of Cxcl10 at […] pretreated for 90 mind followed by IFNgamma and IL6 stimulation for 1 hr by Trizol reagent based RT-PCR analysis. In kind it is functional, cell-based. In outline:
(§2)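 RAW264.7 murine macrophage-like cells; peptides (conjugated to HIV Tat 48–60 for cell entry) or Ala/Arg negative-control peptide at 12.5 μM, then IFNγ+IL-6 stimulation 1 h. Cxcl10, Ccl5 and Nox2 mRNA quantified by real-time PCR.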

A short description of data set [3]: Drug distribution in cytoplasm of mouse VSMC measured after 2 hrs by confocal microscopy. In kind it is ADME, subcellular. The note with it: in vitro. In a few lines: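 Primary murine vascular smooth muscle cells exposed to fluorescent (TAMRA-labeled), Tat 48–60-conjugated peptides; uptake and subcellular distribution imaged by confocal microscopy after 2 h.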

For data set [4], the target named is Signal transducer and activator of transcription 3 (Mus musculus) (UniProt P42227). The data set is described as follows: Inhibition of IFNgamma and IL6 induced STAT3 nuclear translocation in mouse VSMC cells at 5 uM pretreated for 90 mins using TAMRA-conjugated peptide followed by IFNgamma and IL6 stimulation for 1 hr by DAPI staining based immunofluorescence assay relative to control. Format: cell-based. In a few lines:
as §1

Data set [5] is described as follows: Stability of compound in FBS assessed as residual concentration at 80 uM incubated for 2 hrs by RP-HPLC analysis. Format: physicochemical. The note with it: cattle, fetal bovine serum (FBS); read-out: Stability. In a few lines:
(§3)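 Pure peptides incubated in fetal bovine serum; decrease of chromatographic peak area followed over time, expressed as area percentage remaining.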

The subject of data set [6] is RAW264.7. The data set is described as follows: Antiinflammatory activity against mouse RAW264.7 cells assessed as reduction in IFNgamma and IL6-induced mRNA expression of Ccl5 at […] pretreated for 90 mind followed by IFNgamma and IL6 stimulation for 1 hr by Trizol reagent based RT-PCR analysis. Format: functional, cell-based. In a few lines: as §2
Data set [7] deals with RAW264.7. In words: Antioxidant activity against mouse RAW264.7 cells assessed as reduction in IFNgamma and IL6-induced mRNA expression of Nox2 at […] pretreated for 90 mind followed by IFNgamma and IL6 stimulation for 1 hr by Trizol reagent based RT-PCR analysis. In kind it is functional, cell-based. In outline:
as §2

Data set [8] in a line: Stability of compound in FBS assessed as decrease in chromatographic peak at 80 uM incubated up to 4 hrs by RP-HPLC analysis. To be noted: cattle. Format: physicochemical. In outline: as §3
Data set [9] has as its target Tyrosine-protein kinase JAK2 (Homo sapiens, UniProt O60674). In words: Binding affinity to human N-terminal His-tagged JAK2 catalytic domain (826 to 1132 end residues) at 25 degree C by microscale thermophoresis assay. In outline: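 JAK2 catalytic domain binding by microscale thermophoresis; labeled target with 1:1 serial dilutions of peptide (14–16 samples) from stocks of ~404–409 μM in labeling buffer pH 7.5. Temperature-induced fluorescence change plotted versus peptide concentration; KD from fitting of binding isotherm.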
Background: In MST a laser heats a spot of the sample, and binding alters the fluorescence response.

Data set [10] in a line: Stability of compound in FBS assessed as drug degradation at 80 uM incubated for 2 hrs by RP-HPLC analysis. In kind it is physicochemical. To be noted: cattle, fetal bovine serum (FBS); read-out: Drug degradation. In outline:
as §3

Tyrosine-protein kinase JAK2, sequence (O60674 whole entry, the tested form may be a part): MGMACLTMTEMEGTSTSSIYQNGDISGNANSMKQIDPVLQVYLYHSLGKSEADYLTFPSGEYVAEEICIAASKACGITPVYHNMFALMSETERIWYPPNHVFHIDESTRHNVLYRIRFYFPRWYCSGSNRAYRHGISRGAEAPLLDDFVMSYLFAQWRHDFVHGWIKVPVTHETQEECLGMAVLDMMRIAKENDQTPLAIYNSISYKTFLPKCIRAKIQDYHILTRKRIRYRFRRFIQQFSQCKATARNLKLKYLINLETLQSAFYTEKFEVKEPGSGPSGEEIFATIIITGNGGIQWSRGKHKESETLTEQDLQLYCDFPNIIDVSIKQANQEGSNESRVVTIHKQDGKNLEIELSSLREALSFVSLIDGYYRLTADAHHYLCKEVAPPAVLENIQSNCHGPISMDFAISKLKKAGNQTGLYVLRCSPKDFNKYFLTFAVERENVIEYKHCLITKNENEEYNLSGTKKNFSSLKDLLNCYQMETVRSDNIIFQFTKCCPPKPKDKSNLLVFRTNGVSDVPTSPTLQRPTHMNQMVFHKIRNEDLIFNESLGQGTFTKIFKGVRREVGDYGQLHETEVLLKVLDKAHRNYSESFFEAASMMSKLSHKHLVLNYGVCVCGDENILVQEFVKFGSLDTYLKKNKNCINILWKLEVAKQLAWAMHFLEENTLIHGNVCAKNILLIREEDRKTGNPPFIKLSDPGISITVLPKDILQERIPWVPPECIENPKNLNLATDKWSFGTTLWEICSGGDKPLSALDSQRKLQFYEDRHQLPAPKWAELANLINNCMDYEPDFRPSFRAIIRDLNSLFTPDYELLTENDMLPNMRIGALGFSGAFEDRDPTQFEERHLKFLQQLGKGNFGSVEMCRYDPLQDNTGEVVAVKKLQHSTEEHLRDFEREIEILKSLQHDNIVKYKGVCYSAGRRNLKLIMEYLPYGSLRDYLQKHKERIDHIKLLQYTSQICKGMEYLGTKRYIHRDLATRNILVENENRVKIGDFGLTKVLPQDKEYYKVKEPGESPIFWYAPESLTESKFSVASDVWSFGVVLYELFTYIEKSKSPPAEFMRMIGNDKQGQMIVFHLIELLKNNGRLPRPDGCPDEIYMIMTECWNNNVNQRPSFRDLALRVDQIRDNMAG
Signal transducer and activator of transcription 3 (Mus musculus), sequence (P42227 whole entry): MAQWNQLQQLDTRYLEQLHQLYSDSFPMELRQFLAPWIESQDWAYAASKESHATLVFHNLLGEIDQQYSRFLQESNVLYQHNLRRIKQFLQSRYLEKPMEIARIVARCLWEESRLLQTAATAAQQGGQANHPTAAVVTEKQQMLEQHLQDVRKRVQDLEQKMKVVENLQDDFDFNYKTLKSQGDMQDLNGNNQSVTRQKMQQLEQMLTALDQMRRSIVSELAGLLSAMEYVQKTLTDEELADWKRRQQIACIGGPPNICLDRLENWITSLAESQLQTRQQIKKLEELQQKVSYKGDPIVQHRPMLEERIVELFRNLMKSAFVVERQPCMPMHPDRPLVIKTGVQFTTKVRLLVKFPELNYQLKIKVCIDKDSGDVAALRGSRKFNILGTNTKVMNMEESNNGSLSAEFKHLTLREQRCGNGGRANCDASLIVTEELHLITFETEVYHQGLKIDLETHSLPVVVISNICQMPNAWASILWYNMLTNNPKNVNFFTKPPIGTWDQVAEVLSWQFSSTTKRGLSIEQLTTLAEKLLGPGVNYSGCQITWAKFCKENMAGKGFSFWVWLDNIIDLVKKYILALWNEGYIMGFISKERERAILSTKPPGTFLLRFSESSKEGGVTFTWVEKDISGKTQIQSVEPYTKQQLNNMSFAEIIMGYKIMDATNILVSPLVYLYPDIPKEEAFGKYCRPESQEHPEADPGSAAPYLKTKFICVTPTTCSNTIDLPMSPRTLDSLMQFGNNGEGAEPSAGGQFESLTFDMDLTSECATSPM

As to `CC(=O)N[C@@H](CC(C)C)C(=O)N[C@@H](CCCCN)C(=O)N[C@H](C(=O)N[C@@H](Cc1ccccc1)C(=O)N[C@@H](CO)C(=O)N[C@@H](CO)C(=O)N[C@@H](CCCCN)C(=O)N[C@@H](CO)C(=O)N[C@@H](CCC(=O)O)C(=O)N[C@@H](Cc1ccc(O)cc1)C(=O)N[C@@H](CCC(N)=O)C(=O)N[C@@H](CC(C)C)C(=O)N[C@H](C(=O)N[C@H](C(=O)N[C@@H](CC(N)=O)C(=O)N[C@@H](C)C(=O)N[C@H](C(=O)N[C@@H](CCCNC(=N)N)C(=O)N[C@@H](CCCCN)C(=O)N[C@@H](CC(C)C)C(=O)N[C@@H](CCC(N)=O)C(=O)N[C@@H](CCC(=O)O)C(=O)N[C@@H](CO)C(=O)NCC(N)=O)C(C)C)C(C)C)C(C)C)[C@@H](C)O`, the inhibition in data set [1] came to 65%. For the same compound, the outcome in the data set with RAW264.7 [2], in the data set with RAW264.7 [6] and with RAW264.7 [7] was Active. Moreover, the Drug uptake entry in [3] is reported as “Active”. Also, the inhibition entry in data set [4] was “Active”. Also, the remaining at 2 h, 80 µM in [5] turned out to be 40%.
Regarding `CC(=O)N[C@@H](CCCCN)C(=O)NCCC(=O)N[C@@H](Cc1ccccc1)C(=O)N[C@@H](CO)C(=O)N[C@@H](CO)C(=O)N[C@@H](CCCCN)C(=O)N[C@@H](CO)C(=O)N[C@@H](CCC(=O)O)C(=O)N[C@@H](Cc1ccc(O)cc1)C(=O)N[C@@H](CCC(N)=O)C(=O)N[C@@H](CC(C)C)C(=O)NCCC(=O)NCCC(=O)N[C@@H](Cc1ccccc1)C(=O)N[C@@H](Cc1ccc(O)cc1)C(=O)N[C@@H](Cc1c[nH]c2ccccc12)C(=O)N[C@@H](CO)C(=O)N[C@@H](C)C(=O)N[C@H](C(=O)N[C@H](C(N)=O)[C@@H](C)O)C(C)C` (Ac-K[βAla]FSSKSEYQL[βAla][βAla]FYWSAVT-NH2), the inhibition in data set [1] was determined as 65%. The outcome in the data set with RAW264.7 [2], with RAW264.7 [6] and in the data set on RAW264.7 [7] was Active. Moreover, the Drug uptake result in data set [3] is “Active”. Moreover, the Stability entry in data set [8] was “Stable”. For the same compound, the inhibition entry in data set [4] was “Active”. Also, in [5], the remaining at 2 h, 80 µM came to 70%. The Activity result in data set [9] was “Dose-dependent effect”. In [9], this compound gave a Kd of 11 µM.
Ac-AAARAAARAAARAAARAAARAAAA-NH2: the outcome with RAW264.7 [2], with RAW264.7 [6] and in the data set on RAW264.7 [7] was inactive. Moreover, in [4], the inhibition result was “inactive”.
Turning to Ac-FSSKSEYQLVVNAVRKLQESGFYWSAVT-NH2, the Stability entry in [8] is recorded as “Stable”. Moreover, the metabolised at 2 h, 80 µM in data set [10] is 100%. For the same compound, the Activity entry in data set [9] is “Dose-dependent effect”.
For the compound Ac-VVNAVRKLQESGFYWSAVT-NH2, the Stability result in data set [8] is “Stable”. In addition, the Activity result in data set [9] is “Dose-dependent effect”.
